Measurements from ChEMBL document CHEMBL4619773, “Chemoreactive-Inspired Discovery of Influenza A Virus Dual Inhibitor to Block Hemagglutinin-Mediated Adsorption and Membrane Fusion” (J Med Chem, 2020).
Activity calls are given as the source filed them. No cut-off for these calls is given here.

Columns and labels:
Influenza A virus [1] = assay: Antiviral activity against Influenza A virus (A/Puerto Rico/8/1934(H1N1)) infected in MDCK cells assessed as inhibition of virus-induced cytopathic effect incubated for 48 hrs by crystal violet staining based assay; type: functional, organism-based
Outline: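 MDCK cells were infected at MOI 0.1, the inoculum was removed, and compounds were added in triplicate. After 48 h the cells were fixed in 4% formaldehyde (20 min, RT) and stained with 0.1% crystal violet (30 min). Dye was solubilized in methanol and read at 570 nm.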

[2] = AUC (0 to t) in mouse at 5 mg/kg, po administered as single dose; type: ADME, organism-based; conditions: in vivo
Outline: (§1)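 Male Kunming mice (20-25 g) and male Sprague Dawley rats (180-220 g) were fasted 12 h before dosing. Oral dosing was by gavage as a suspension in 0.5% sodium carboxymethyl cellulose; iv dosing was via tail vein in PEG400. Serial plasma samples were taken to 24 h, protein-precipitated with acetonitrile plus N-CH3 internal standard, and quantified by LC-MS/MS (n=3). Bioavailability = AUCoral/AUCiv.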

[3] = Cumulative drug excretion in mouse urine at 5 mg/kg, po administered as single dose measured after 72 hrs; type: ADME, organism-based; conditions: read-out: Drug excretion
Outline: (§2)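 Single oral (gavage, 0.5% CMC-Na) or iv (tail vein, PEG400) dosing was given to male Kunming mice or Sprague Dawley rats held in metabolic cages. Urine and feces were collected at intervals to 72 h. Feces were dried, ground and homogenized in water (1:9 w/v). Samples were precipitated with acetonitrile containing internal standard and analysed by LC-MS/MS.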

[4] = Metabolic stability in mouse liver microsomes at 2 uM after 60 mins; type: ADME, Microsome; conditions: read-out: Stability
Outline: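 Mouse, rat or human liver microsomes (final 0.5 mg/mL protein) were preincubated with an NADPH-regenerating system in 50 mM Tris-HCl pH 7.4 at 37 °C for 5 min. Compound was added at 2 µM final and incubated at 37 °C; NADPH-free incubations served as controls. Reactions were quenched with acetonitrile plus internal standard at 60 min. Percent remaining was measured by LC-MS/MS (n=3).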

[5] = Half life in rat at 3.5 mg/kg , po administered as single dose; type: ADME, organism-based; conditions: in vivo; outline: as §1
[6] = Oral bioavailability in rat at 3.5 mg/kg administered as single dose; type: ADME, organism-based; conditions: in vivo
Outline: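 Male Kunming mice (20–25 g) and male SD rats (180–220 g) were fasted 12 h before dosing. Compound was suspended in 0.5% CMC-Na and given by gavage (5 mg/kg mice, 3.5 mg/kg rats), or dissolved in PEG400 and given iv via tail vein (0.5 mg/kg mice, 0.35 mg/kg rats). Plasma was sampled from 5 min to 24 h and analysed by LC-MS/MS (n=3). F = AUCoral/AUCiv.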

[7] = Cumulative drug excretion in rat urine at 3.5 mg/kg, po administered as single dose measured after 72 hrs; type: ADME, organism-based; conditions: read-out: Drug excretion; outline: as §2
Influenza A virus [8] = assay: Antiviral activity against Influenza A virus (A/Puerto Rico/8/1934(H1N1)) infected in MDCK cells incubated for 3 days by crystal violet staining based plaque assay; type: functional, organism-based; conditions: 72 h
Outline: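 Confluent MDCK monolayers were exposed to 10-fold serial virus dilutions for 1 h at 37 °C, then washed. The overlay was DMEM with 1.5% agarose, 0.02% DEAE-dextran and 1 µg/ml TPCK-trypsin. After 3 days at 37 °C in 5% CO2, cells were fixed with 0.05% glutaraldehyde, stained with 1% crystal violet in 20% ethanol, and plaques were counted.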

[9] = Toxicity in Kunming mouse assessed as effect on LDH level at 5 to 10 mg/kg/day, po for 7 days; type: organism-based; conditions: in vivo, 168 h
Outline: (§3)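 Male Kunming mice (20–25 g) received compound orally at 5 or 10 mg/kg/day, suspended in 0.5% sodium carboxymethyl cellulose, once daily for 7 days; controls received vehicle. Serum was collected under isoflurane 24 h after the last dose. AST, ALT, CR, BUN, LDH, CK and CK-MB were measured with commercial kits.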

[10] = Toxicity in Kunming mouse assessed as effect on creatine kinase level at 5 to 10 mg/kg/day, po for 7 days; type: organism-based; conditions: in vivo, 168 h; outline: as §3
Influenza A virus [11] = assay: Antiviral activity against Influenza A virus (A/Puerto Rico/8/1934(H1N1)) infected in MDCK cells assessed as decrease in viral titers at 50 ug/ml added during adsorption stage and measured 24 hrs post infection by HA assay; type: functional, organism-based
Outline: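 MDCK cells were infected at high moi (≈3.0 PFU/cell). Virus-containing supernatants were serially diluted 2-fold and mixed with an equal volume of 1% chicken red blood cells. After 60 min at 4 °C, wells were scored for button sedimentation versus opaque agglutination to give titers.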

[12] = target: Hemagglutinin (Influenza A virus (A/Puerto Rico/8/1934(H1N1))) (UniProt P03452); assay: Inhibition of Influenza A virus (A/Puerto Rico/8/1934(H1N1)) Hemagglutinin expressed in African green monkey Vero cells assessed as reduction in virus-induced syncytium formation at 50 ug/ml pre-treated with trypsin followed by compound addition for 15 mins and measured after 2 hrs at pH 5 by HA syncytium assay; type: cell-based
Hemagglutinin (Influenza A virus (A/Puerto Rico/8/1934(H1N1))), sequence (P03452 whole entry): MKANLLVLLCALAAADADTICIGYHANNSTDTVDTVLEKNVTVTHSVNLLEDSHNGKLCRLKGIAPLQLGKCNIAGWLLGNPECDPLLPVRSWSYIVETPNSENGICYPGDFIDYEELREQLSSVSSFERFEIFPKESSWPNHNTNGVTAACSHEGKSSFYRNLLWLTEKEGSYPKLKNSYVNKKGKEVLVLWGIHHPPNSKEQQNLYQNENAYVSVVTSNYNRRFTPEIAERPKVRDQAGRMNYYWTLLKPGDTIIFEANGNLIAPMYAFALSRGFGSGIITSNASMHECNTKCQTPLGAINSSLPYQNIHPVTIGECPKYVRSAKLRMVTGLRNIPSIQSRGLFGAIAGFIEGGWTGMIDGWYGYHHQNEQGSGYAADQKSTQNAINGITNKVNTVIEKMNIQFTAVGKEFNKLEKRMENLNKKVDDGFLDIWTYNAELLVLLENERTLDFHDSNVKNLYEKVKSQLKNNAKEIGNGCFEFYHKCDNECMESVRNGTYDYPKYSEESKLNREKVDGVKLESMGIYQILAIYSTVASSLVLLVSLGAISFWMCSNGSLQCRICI
Outline: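 Vero cells were transfected with PR8 HA plasmid (2 µg per well). At 16 h post-transfection, HA was cleaved with 5 µg/mL TPCK-trypsin for 15 min at 37 °C. Cells were pre-incubated with compound for 15 min at 37 °C, then exposed to pH 5.0 buffer containing compound for 10 min at 37 °C. After rinsing, cells were kept in 10% FBS medium for 2 h, stained, and syncytia imaged.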

Influenza A virus [13] = assay: Antiviral activity against luciferase tagged Influenza A virus H5N1 pseudovirus infected in MDCK cells assessed as reduction in virus infection incubated for 48 hrs by luciferase reporter gene assay; type: functional, organism-based
Outline: (§4)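 MDCK cells infected with luciferase-expressing H5N1 HA/NA pseudotyped HIV-based virus were treated with compound under four different treatment regimens. Infection was quantified by firefly luciferase glow assay.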

Influenza A virus [14] = assay: Antiviral activity against luciferase tagged Influenza A virus H5N1 pseudovirus infected in MDCK cells assessed as reduction in virus infection at 50 ug/ml using compound pre-treated virus for infection and measured after 48 hrs by luciferase reporter gene assay; type: functional, organism-based; outline: as §4
[15] = target: Hemagglutinin (Influenza A virus (A/Puerto Rico/8/1934(H1N1)), UniProt P03452); assay: Binding affinity to Influenza A virus (A/California/04/2009(H1N1)) Hemagglutinin at 1.5625 to 50 uM by SPR assay
Hemagglutinin (Influenza A virus (A/Puerto Rico/8/1934(H1N1)), UniProt P03452), sequence (P03452 whole entry): as above
Outline: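 HA protein was immobilized on CM5 chips. Compound (50, […], 12.5, 6.25, 3.125, 1.5625 µM) was injected for 2 min, followed by a 10-min PBST wash and regeneration with 2 mM NaOH for 30 s. Runs were at 25 °C with 2 µl/s flow, using a blank HA-free reference channel. KD was obtained from kinetic fitting.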

[16] = target: Hemagglutinin (Influenza A virus (A/Puerto Rico/8/1934(H1N1))) (UniProt P03452); assay: Inhibition of trypsin-mediated cleavage of Influenza A virus (A/Puerto Rico/8/1934(H1N1)) Hemagglutinin (HA0) at 50 ug/ml incubated for 30 mins by Coomassie blue fast staining and SDS-PAGE gel based trypsin susceptibility assay
Outline: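 About 5 µg PR8 HA protein was preincubated with about 50 µg/ml compound for 30 min at RT; controls received 2% DMSO. Samples were acidified with 1 M sodium acetate pH 5.0 (one kept at pH 7.0) for 20 min at 37 °C, then neutralized with 200 mM Tris pH 8.5. TPCK-trypsin was added at 1:50 by mass for 30 min at 37 °C. Samples were run on non-reducing 12% SDS-PAGE with Coomassie staining.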

CC(=O)c1cc(C)c(O)c(Cc2[nH]c3ccccc3c2Cc2c(O)c(C)cc(C(C)=O)c2O)c1O
IC50 (Influenza A virus [1]): 26.4 µM
AUC(0-t) [2]: 152 ng·h/mL
dose excreted at 72 h [3]: 0.03%
remaining at 1 h, 2 µM [4]: 0.8%
half-life [5]: 3.3 h
bioavailability [6]: 1.4%
dose excreted at 72 h [7]: 0.004%
IC50 (Influenza A virus [8]): < 13 µg/mL
Activity [9]: Non-Toxic
Activity [10]: Non-Toxic
Activity (Influenza A virus [11]): Active
inhibition [12]: Active
Activity (Influenza A virus [13]): Dose-dependent effect
inhibition (Influenza A virus [14]): Active
Kd [15]: 6.9 µM
inhibition [16]: inactive
